Data reported in ChEMBL document CHEMBL4373711, “Development of 3,5-Dinitrophenyl-Containing 1,2,4-Triazoles and Their Trifluoromethyl Analogues as Highly Efficient Antitubercular Agents Inhibiting Decaprenylphosphoryl-β-d-ribofuranose 2'-Oxidase” (J Med Chem, 2019).
≈ marks a conversion by molar mass, not a printed value. Calls of active or inactive are those of the source. The rule behind the calls is not given here.

Assays:
[1] = system: Mycobacterium tuberculosis; assay: Antimycobacterial activity against XDR Mycobacterium tuberculosis Praha 131 after 14 days; format: functional; conditions: for MIC99: Praha 131, 336 h
Summary of the method: (§1)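 M. tuberculosis strains (H37Rv and clinical MDR/XDR isolates) tested by microdilution in Šula's semisynthetic medium. Compounds were dissolved in DMSO and tested at 32 to 0.03 µM in twofold steps. Inoculum was a 1.0 McFarland suspension diluted 10-3. Plates were incubated at 37 °C and read at 14 and 21 days.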

Pseudomonas aeruginosa = assay: Antibacterial activity against Pseudomonas aeruginosa ATCC 27853 CCM 3955 at highest concentration measured after 24 to 48 hrs by alamar blue dye based broth microdilution assay; format: functional, organism-based
Mycobacterium avium [2] = assay: Antimycobacterial activity against Mycobacterium avium CNCTC My 330/88 after 21 days; format: functional; conditions: CNCTC My 330/88, 504 h
Summary of the method: (§2)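 M. avium was tested by microdilution in Šula's semisynthetic medium, with compounds dissolved in DMSO and serially diluted from 1000 down to 1. Inoculum was a 1.0 McFarland suspension diluted 10-5. Plates were incubated at 37 °C and read at 14 and 21 days. […] Isoniazid and rifampicin served as standards.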

Mycobacterium kansasii [3] = assay: Antimycobacterial activity against Mycobacterium kansasii CNCTC My 235/80 after 7 days; format: functional; conditions: CNCTC My 235/80, 168 h
Summary of the method: (§3)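 Microdilution in Šula's semisynthetic medium; compounds in DMSO at 32–0.03 µM. Inoculum from 1.0 McFarland suspension diluted 10-4. […] Isoniazid and rifampicin as reference drugs.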

Mycobacterium kansasii [4] = assay: Antimycobacterial activity against Mycobacterium kansasii 6509/96 after 14 days; format: functional; conditions: 6509/96, 336 h; summary of the method: as §3
Aspergillus fumigatus = assay: Antifungal activity against Aspergillus fumigatus ATCC 204305 at highest concentration measured after 24 to 48 hrs by alamar blue dye based broth microdilution assay; format: functional, organism-based
Mycobacterium avium [5] = assay: Antimycobacterial activity against Mycobacterium avium CNCTC My 330/88 after 14 days; format: functional; conditions: CNCTC My 330/88, 336 h; summary of the method: as §2
Escherichia coli = assay: Antibacterial activity against Escherichia coli ATCC 25922 CCM 3954 at highest concentration measured after 24 to 48 hrs by alamar blue dye based broth microdilution assay; format: functional, organism-based
HepG2 = assay: Cytotoxicity against human HepG2 cells assessed as reduction in cell viability after 48 hrs by CellTiter 96 aqueous one solution assay; format: cell-based; conditions: HepG2, 48 h
Candida parapsilosis = assay: Antifungal activity against Candida parapsilosis ATCC 22019 CCM 8260 at highest concentration measured after 24 to 48 hrs by alamar blue dye based broth microdilution assay; format: functional, organism-based
Mycobacterium kansasii [6] = assay: Antimycobacterial activity against Mycobacterium kansasii CNCTC My 235/80 after 14 days; format: functional; conditions: CNCTC My 235/80, 336 h; summary of the method: as §3
Enterococcus faecalis = assay: Antibacterial activity against Enterococcus faecalis ATCC 29212 CCM 4224 at highest concentration measured after 24 to 48 hrs by alamar blue dye based broth microdilution assay; format: functional, organism-based
[7] = system: Trichophyton interdigitale; assay: Antifungal activity against Trichophyton interdigitale ATCC 9533 CCM 8377 at highest concentration measured after 72 to 120 hrs by alamar blue dye based broth microdilution assay; format: functional
Candida tropicalis = assay: Antifungal activity against Candida tropicalis ATCC 750 CCM 8264 at highest concentration measured after 24 to 48 hrs by alamar blue dye based broth microdilution assay; format: functional, organism-based
Candida albicans = assay: Antifungal activity against Candida albicans ATCC 24433 CCM 8320 at highest concentration measured after 24 to 48 hrs by alamar blue dye based broth microdilution assay; format: functional, organism-based
Mycobacterium kansasii [8] = assay: Antimycobacterial activity against Mycobacterium kansasii 6509/96 after 21 days; format: functional; conditions: 6509/96, 504 h; summary of the method: as §3
Lichtheimia corymbifera = assay: Antifungal activity against Lichtheimia corymbifera CCM 8077 at highest concentration measured after 24 to 48 hrs by alamar blue dye based broth microdilution assay; format: functional, organism-based
Staphylococcus aureus [9] = assay: Antibacterial activity against Staphylococcus aureus subsp. aureus ATCC 29213 CCM 4223 at highest concentration measured after 24 to 48 hrs by alamar blue dye based broth microdilution assay; format: functional, organism-based
Mycobacterium kansasii [10] = assay: Antimycobacterial activity against Mycobacterium kansasii 6509/96 after 7 days; format: functional; conditions: 6509/96, 168 h; summary of the method: as §3
A-431 = assay: Cytotoxicity against human A431 cells assessed as reduction in cell viability after 48 hrs by CellTiter 96 aqueous one solution assay; format: cell-based; conditions: A-431, 48 h
Mycobacterium kansasii [11] = assay: Antimycobacterial activity against Mycobacterium kansasii CNCTC My 235/80 after 21 days; format: functional; conditions: CNCTC My 235/80, 504 h; summary of the method: as §3
[12] = system: Mycobacterium tuberculosis; assay: Antimycobacterial activity against Mycobacterium tuberculosis H37Rv CNCTC My 331/88 after 14 days; format: functional; conditions: H37Rv CNCTC My 331/88, 336 h; summary of the method: as §1
Staphylococcus aureus [13] = assay: Antibacterial activity against methicillin-resistant Staphylococcus aureus subsp. aureus ATCC 43300 CCM 4750 at highest concentration measured after 24 to 48 hrs by alamar blue dye based broth microdilution assay; format: functional, organism-based
Klebsiella pneumoniae = assay: Antibacterial activity against Klebsiella pneumoniae at highest concentration measured after 24 to 48 hrs by alamar blue dye based broth microdilution assay; format: functional, organism-based
Aspergillus flavus = assay: Antifungal activity against Aspergillus flavus CCM 8363 at highest concentration measured after 24 to 48 hrs by alamar blue dye based broth microdilution assay; format: functional, organism-based
Serratia marcescens = assay: Antibacterial activity against Serratia marcescens at highest concentration measured after 24 to 48 hrs by alamar blue dye based broth microdilution assay; format: functional, organism-based
[14] = system: Staphylococcus epidermidis; assay: Antibacterial activity against Staphylococcus epidermidis at highest concentration measured after 24 to 48 hrs by alamar blue dye based broth microdilution assay; format: functional, organism-based
[15] = system: Mycobacterium tuberculosis; assay: Antimycobacterial activity against Mycobacterium tuberculosis H37Rv CNCTC My 331/88 after 21 days; format: functional; conditions: H37Rv CNCTC My 331/88, 504 h; summary of the method: as §1
Pichia kudriavzevii = assay: Antifungal activity against Candida krusei ATCC 6258 CCM8271 at highest concentration measured after 24 to 48 hrs by alamar blue dye based broth microdilution assay; format: functional, organism-based
[16] = Cytotoxicity against human HepG2 cells assessed as cell viability at 30 uM after 48 hrs by CellTiter 96 aqueous one solution assay relative to control; format: cell-based; conditions: read-out: Activity
Summary of the method: (§4)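 HepG2 (DMEM, 10% FBS, 1 mM pyruvate) or A431 (DMEM, 10% FBS) seeded 10,000 cells/well, 24 h at 37 °C, 5% CO2, then 30 µM compound for 48 h. MTS reagent 60 min, absorbance 490 nm, background subtracted; 0.1% DMSO vehicle = 100%, 10% SDS = 0% viability.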

[17] = Cytotoxicity against human A431 cells assessed as cell viability at 30 uM after 48 hrs by CellTiter 96 aqueous one solution assay relative to control; format: cell-based, A-431; conditions: read-out: Activity; summary of the method: as §4

Compound | MIC99 [1] [µM] | Activity (Pseudomonas aeruginosa) | MIC99 (Mycobacterium avium [2]) [µM] | MIC99 (Mycobacterium kansasii [3]) [µM] | MIC99 (Mycobacterium kansasii [4]) [µM] | Activity (Aspergillus fumigatus) | MIC99 (Mycobacterium avium [5]) [µM] | Activity (Escherichia coli) | IC50 (HepG2) [µM] | Activity (Candida parapsilosis) | MIC99 (Mycobacterium kansasii [6]) [µM] | Activity (Enterococcus faecalis) | Activity [7] | Activity (Candida tropicalis) | Activity (Candida albicans) | MIC99 (Mycobacterium kansasii [8]) [µM] | Activity (Lichtheimia corymbifera) | Activity (Staphylococcus aureus [9]) | MIC99 (Mycobacterium kansasii [10]) [µM] | IC50 (A-431) [µM] | also measured
NCC[C@H](O)C(=O)N[C@@H]1C[C@H](N)[C@@H](O[C@H]2O[C@H](CN)[C@@H](O)[C@H](O)[C@H]2O)[C@H](O)[C@H]1O[C@H]1O[C@H](CO)[C@@H](O)[C@H](N)[C@H]1O [AMIKACIN] | > 32 | – | – | – | – | – | – | – | – | – | – | – | – | – | – | – | – | – | – | – | –
CN[C@@H]1[C@H](O[C@H]2[C@H](O[C@H]3[C@H](O)[C@@H](O)[C@H](N=C(N)N)[C@@H](O)[C@@H]3N=C(N)N)O[C@@H](C)[C@]2(O)C=O)O[C@@H](CO)[C@H](O)[C@H]1O [STREPTOMYCIN] | > 32 | – | – | – | – | – | – | – | – | – | – | – | – | – | – | – | – | – | – | – | –
GENTAMICIN | – | – | – | – | – | – | – | – | – | – | – | – | – | – | – | – | – | – | – | – | MIC>99 [1]: > 8 µM
O=[N+]([O-])c1cc(CSc2nnc(-c3ccccc3)n2-c2ccc(Cl)c(Cl)c2)cc([N+](=O)[O-])c1 | – | inactive | 125 (≈ 62.8 µg/mL) | 0.5 (≈ 0.251 µg/mL) | 1 (≈ 0.502 µg/mL) | inactive | 125 (≈ 62.8 µg/mL) | inactive | > 30 | inactive | 1 (≈ 0.502 µg/mL) | inactive | inactive | inactive | inactive | 2 (≈ 1 µg/mL) | inactive | inactive | 0.5 (≈ 0.251 µg/mL) | > 30 | MIC99 (Mycobacterium kansasii [11]): 2 µM (≈ 1 µg/mL); MIC99 [12]: 1 µM (≈ 0.502 µg/mL); Activity (Staphylococcus aureus [13]): inactive; Activity (Klebsiella pneumoniae): inactive; Activity (Aspergillus flavus): inactive; Activity (Serratia marcescens): inactive; Activity [14]: inactive; MIC99 [15]: 2 µM (≈ 1 µg/mL); Activity (Pichia kudriavzevii): inactive; viability at 48 h, 30 µM [16]: 134%; viability at 48 h, 30 µM [17]: 136%
O=[N+]([O-])c1cc(CSc2nnc(-c3ccccc3)n2C2CCCCC2)cc([N+](=O)[O-])c1 | – | inactive | 250 (≈ 110 µg/mL) | 1 (≈ 0.439 µg/mL) | 2 (≈ 0.879 µg/mL) | inactive | 250 (≈ 110 µg/mL) | inactive | > 30 | inactive | 2 (≈ 0.879 µg/mL) | inactive | inactive | inactive | inactive | 4 (≈ 1.76 µg/mL) | inactive | inactive | 1 (≈ 0.439 µg/mL) | > 30 | MIC99 (Mycobacterium kansasii [11]): 4 µM (≈ 1.76 µg/mL); MIC99 [12]: 1 µM (≈ 0.439 µg/mL); Activity (Staphylococcus aureus [13]): inactive; Activity (Klebsiella pneumoniae): inactive; Activity (Aspergillus flavus): inactive; Activity (Serratia marcescens): inactive; Activity [14]: inactive; MIC99 [15]: 2 µM (≈ 0.879 µg/mL); Activity (Pichia kudriavzevii): inactive; viability at 48 h, 30 µM [16]: 87%; viability at 48 h, 30 µM [17]: 131%
